Published values of several laboratories.
Lines come from different studies, so protocols differ.
Cell line: CCRF-CEM
Observed: cell growth or viability

| Compound | test | conditions | IC50 |
| --- | --- | --- | --- |
| COc1ccc2[nH]cc(CCNc3nccc(Nc4cccc5c4ccn5C)n3)c2c1 | fluorescence | 72 h | 0.01 µM |
| CC(C(=O)NOCc1ccccc1)c1cccc(C(OC(=O)NOCc2ccccc2)c2ccccc2)c1 (centres unmarked) | – | 72 h | 14 µM |
| COc1ccc2c(N)c(C(=O)c3cc(OC)c(OC)c(OC)c3)[nH]c2c1 | – | 72 h | 0.32 µM |
| N#Cc1ccc(NC(=S)NN)cc1 | – | 72 h | 21 µg/mL |
| CC(C(=O)NC1CCCCC1)c1cccc(C(OC(=O)NC2CCCCC2)c2ccccc2)c1 (centres unmarked) | – | 72 h | 15 µM |
| N#Cc1ccc(NC(=S)NN=Cc2ccc(F)cc2)cc1 | – | 72 h | 38 µg/mL |
| O=C(c1ccccc1)c1cc2c(-c3ccccc3)c(O)ccc2o1 | – | 72 h | 34 µM |
| CC(C(=O)NCCc1ccccc1)c1cccc(C(OC(=O)NCCc2ccccc2)c2ccccc2)c1 (centres unmarked) | – | 72 h | 14 µM |
| COc1cc(C(=O)c2cc3c(-c4ccccc4)c(OC)ccc3o2)cc(OC)c1OC | – | 72 h | > 50 µM |
| COc1ccc2c(N)c(C(=O)c3cc(OC)c(OC)c(OC)c3)sc2c1 | – | 48 h | 0.0077 µM |
| CSc1ccc(NC(=S)NN)cc1 | – | 72 h | 20 µg/mL |
| COc1ccc2c(N)c(C(=O)c3cc(OC)c(OC)c(OC)c3)n(C)c2c1 | – | 72 h | 0.071 µM |
| N#Cc1ccc(NC(=S)NN=Cc2ccc([N+](=O)[O-])cc2)cc1 | – | 72 h | > 200 µg/mL |
| CC(C(=O)NC1CCCC1)c1cccc(C(OC(=O)NC2CCCC2)c2ccccc2)c1 (centres unmarked) | – | 72 h | 12 µM |
